The values that follow come from ChEMBL document CHEMBL4513216, “Probing the Open Global Health Chemical Diversity Library for Multistage-Active Starting Points for Next-Generation Antimalarials” (ACS Infect Dis, 2020).

The nature of this series: Toxicity liver stage against HepG2, at 10uM. The class given is cell-based. Also on record: test concentration 10 uM, cell line HepG2-A16-CD81EGFP. The conditions noted are these: human, HepG2-A16-CD81EGFP cells; read-out: INHIBITION
An outline of the steps: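 Uninfected HepG2-A16-CD81EGFP cells, 3 × 10^3 per well, 1536-well, plated on prespotted compound at 10 μM final, parasite-free screening media added to match infected plates; puromycin 10 μM positive, DMSO 0.5% negative; run in parallel with 48 h PbLuc assay at 37 °C, 5% CO2; viability by CellTiter-Glo luminescence, normalized to controls.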
With `CN(Cc1cc(C2CC2)[nH]n1)C(=O)c1ccccc1C1CCNC1` (centres undefined), the cytotoxicity at 10 µM turned out to be 1.89%.
As for `CC1CS(=O)(=O)CCN1Cc1ccccc1N(C)C` (centres undefined), the cytotoxicity at 10 µM was found to be 5.29%.
For `CC(C)CN1CCC2(CCN(Cc3ccc(F)cc3)CC2)C1=O` the value was 5.71%; for `CCn1cc(S(=O)(=O)N2CCCSc3ccccc32)cn1`, 9.25%.
Take `Cc1ccc(NC(=O)c2ccc(=O)n(CC(=O)Nc3nccs3)n2)cc1`: the cytotoxicity at 10 µM was 0.592%.
Turning to `CC(C)Oc1ccc(CC2=N[C@](C)(CO)CO2)cc1`, the cytotoxicity at 10 µM was 16.3%.
For `CC(CN1CCCC1=O)NC(=O)c1ccc(-c2ccco2)[nH]c1=O` (centres undefined), the cytotoxicity at 10 µM is -5.04%.
With `CCc1nc(C2CCCN2Cc2cc(=O)n(C)c(=O)n2C)no1` (centres undefined), the cytotoxicity at 10 µM was -11.5%.
As for `CCN(CC)C(=O)Cn1nc(C(C)C)c2cnn(C(C)(C)C)c2c1=O`, the figure is 0.703%; as for `Cc1nc(C)n(C2CCCN(C(=O)c3ccn(C(C)C)n3)C2)n1` (centres undefined), -22.6%.
As to `O[C@@H]1CN(CC2=Cc3cc(Cl)ccc3OC2)CC[C@H]1N1CCCCCC1`, the cytotoxicity at 10 µM amounted to 1.9%.
In the case of `CCOCC1CN(C(=O)c2ccsc2)Cc2nn(C)cc21` (centres undefined), the cytotoxicity at 10 µM was 3.39%.
As for `CCC[C@@H](NC(N)=O)C(=O)N1Cc2ccccc2-c2ccccc2C1`, the figure is 5.17%; as for `COc1cc(N2C[C@H]3CN(C(=O)c4cccnc4)C[C@H]3C2)ncn1`, -141%.
With `CN(C)C(=O)NCC(=O)N(C)Cc1cc(-c2ccccc2)no1`, the cytotoxicity at 10 µM is 1.14%.
As to `CC(C)c1ncncc1C(=O)N1CCN(Cc2ccccn2)CC1`, the cytotoxicity at 10 µM is -2.87%.
With `O=C1CC(c2ccc(C(=O)O)cc2)c2c(sc3c2CCCC3)N1` (centres undefined), the cytotoxicity at 10 µM is -5.14%.
As for `Cc1noc(C2CCN(C(=O)C3CCCO3)CC2)n1` (centres undefined), the figure is 3.95%; as for `O=C(c1ccc2ccccc2c1)C1CCCN(C(=O)Cn2cnnn2)C1` (centres undefined), 1.54%.
Regarding `Cc1cnn(C2CN(CC(O)c3ccc4c(c3)OCCO4)C2)c1` (centres undefined), the cytotoxicity at 10 µM was 21.9%.
As to `CS(=O)(=O)NC1CCCN(C(=O)NCc2ccccc2Cl)C1` (centres undefined), the cytotoxicity at 10 µM is -12.8%.
Consider `CNc1nc2c(s1)C(c1c(Cl)cccc1Cl)CC(=O)N2` (centres undefined), for which the cytotoxicity at 10 µM was -10.4%.
Turning to `COC(=O)C(NC(=O)CC(C)C)c1cc(F)ccc1F` (centres undefined), the cytotoxicity at 10 µM is -0.481%.
With `CO[C@@H]1CN(c2ccccc2)S(=O)(=O)[C@@]12CCN(C)C2`, the cytotoxicity at 10 µM was 3.33%.
Consider `c1cncc(CNC2CCc3ncnn3C2)c1` (centres undefined), for which the cytotoxicity at 10 µM is -7.91%.
For `CN(Cc1cnc(N)nc1)C(=O)C1CC(=O)N(Cc2ccncc2)C1` (centres undefined) the value was 0%; for `Cc1nc(C2CCCN2CCCn2c(=O)oc3ccccc32)no1` (centres undefined), 6.91%.
With `O=S(=O)(NCCCn1cncn1)c1ccc2c(c1)OCCO2`, the cytotoxicity at 10 µM turned out to be 5.38%.
For `O=C(CCCNC(=O)C1CCCO1)Nc1ccc(Cl)cc1` (centres undefined) the value was 13.2%.
As for `COc1cccc(-c2nc(CNCCCn3cccn3)cs2)c1`, the cytotoxicity at 10 µM was -19.7%.
Regarding `Cc1cc(CN2CC[C@H]3C[C@@H](c4nccs4)O[C@@H]3C2)no1`, the cytotoxicity at 10 µM was -84.8%.
As for `CCc1nc(NS(=O)(=O)c2cc(C)c(F)cc2Cl)no1`, the figure is 15.8%.
For the compound `CCN(C)C(=O)c1cccc(S(=O)(=O)NCCc2nc(C)cc(=O)[nH]2)c1`, the cytotoxicity at 10 µM was -39.9%.
`NC(=O)C1CCN(c2ncccc2C(=O)N2CCc3ccccc32)C1` (centres undefined): the cytotoxicity at 10 µM was -5.78%.
On to `CN(C1CCCCC1)S(=O)(=O)N1CCN(Cc2ccon2)CC1`, for which the cytotoxicity at 10 µM came out at 6.75%.
On to `Cc1nc(CN2CCC(N(C)Cc3noc(C4CC4)n3)C2)oc1C` (centres undefined), for which the cytotoxicity at 10 µM was -11.1%.
`CNc1ccc(CC2CCCN(C(=O)c3cnco3)C2)nn1` (centres undefined): the cytotoxicity at 10 µM was -8.55%.
For `N#CCCN(Cc1ccco1)C(=O)CN1CCCC1c1cccs1` (centres undefined), the cytotoxicity at 10 µM was -2.56%.
Regarding `C1CCC(NCC2(N3CCOCC3)CCSC2)C1` (centres undefined), the cytotoxicity at 10 µM is -10.8%.
